Experimental data taken from ChEMBL document CHEMBL1156133, “Losartan-antioxidant hybrids: novel molecules for the prevention of hypertension-induced cardiovascular damage” (J Med Chem, 2009).

Tests used:
[1] = Antioxidant activity assessed as inhibition of oxidation of chromogen (ABTS) measured per mmol/L of product by total antioxidant assay; format: functional
In short: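 Total antioxidant status kit: inhibition of ABTS oxidation by metmyoglobin and hydrogen peroxide, followed at 600 nm absorbance; antioxidant ability proportional to absorbance reduction, expressed as mM. Compounds tested at 1 mmol/L.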

VSMC = assay: Displacement of [125I]angiotensin II from angiotensin 2 receptor in Wistar rat VSMC cells by gamma-counter; format: cell-based; set-up: concentration or dose not given beside the values
In short: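 Rat aortic VSMC (collagenase-derived primary cultures, passages 3-5) resuspended in Tris-glucose-NaCl buffer pH 7.4 at 0.5 μg/μL protein; 125 μg protein incubated 45 min with 0.15 nM 125I-angiotensin II plus compound. Bound separated by centrifugation, pellet washed with cold 0.15 M NaCl, gamma counted; nonspecific binding with 10^-4 M angiotensin II.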

Rattus norvegicus [2] = assay: Plasma concentration in po dosed Wistar rat assessed as EXP-3174 level after 4 weeks; format: ADME, organism-based; settings: in vivo, 672 h
In short: (§1)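 Separate groups of Wistar rats dosed in drinking water for 4 weeks (n = 4-6 per group), then sacrificed and plasma analyzed by HPLC-MS/MS (triple quadrupole, electrospray), isocratic MeOH/water with 0.1% formic acid, 40 °C. Two plasma samples per animal; mean ± SEM.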

Rattus norvegicus [3] = assay: Plasma concentration in po dosed Wistar rat assessed as losartan level after 4 weeks; format: ADME, organism-based; settings: in vivo, 672 h; in short: as §1

Compound | Activity [1] | Activity (VSMC) | concentration (Rattus norvegicus [2]) | concentration (Rattus norvegicus [3])
CCCCc1ncc(COC(=O)C2(C)CCc3c(C)c(O)c(C)c(C)c3O2)n1Cc1ccc(-c2ccccc2-c2nnn[nH]2)cc1 (stereo not given) | 0.27 mmol/L | 65% |  | 
CCCCc1nc(Cl)c(CO)n1Cc1ccc(-c2ccccc2-c2nn[nH]n2)cc1 [LOSARTAN] |  |  | 39 nM | 24.4 nM
CCCCc1ncc(COC(=O)Cc2cc(C(C)(C)C)c(O)c(C(C)(C)C)c2)n1Cc1ccc(-c2ccccc2-c2nnn[nH]2)cc1 | 0.24 mmol/L | 77% |  | 
CCCCc1nc(Cl)c(COC(=O)Cc2cc(C(C)(C)C)c(O)c(C(C)(C)C)c2)n1Cc1ccc(-c2ccccc2-c2nnn[nH]2)cc1 | 0.16 mmol/L | 65% |  | 
CCCCc1nc(Cl)c(COC(=O)C2(C)CCc3c(C)c(O)c(C)c(C)c3O2)n1Cc1ccc(-c2ccccc2-c2nnn[nH]2)cc1 (stereo not given) | 0.25 mmol/L | 68% |  | 
